# Reference: ChEMBL document CHEMBL1641369, “The synthesis and biological evaluation of 2-(3-methyl or 3-phenylisoxazol-5-yl)-3-aryl-8-thiabicyclo[3.2.1]octanes” (Bioorg Med Chem Lett, 2011)
# Key:
# [1] = target: Sodium-dependent dopamine transporter (Homo sapiens, UniProt Q01959); assay: Displacement of [3H]WIN35428 from human DAT transfected cell membrane
# [2] = target: Sodium-dependent serotonin transporter (Homo sapiens, UniProt P31645); assay: Displacement of [3H]citalopram from human SERT expressed in HEK293 cell membrane; assay type: cell membranes
# Sequence of Sodium-dependent serotonin transporter (P31645 whole entry): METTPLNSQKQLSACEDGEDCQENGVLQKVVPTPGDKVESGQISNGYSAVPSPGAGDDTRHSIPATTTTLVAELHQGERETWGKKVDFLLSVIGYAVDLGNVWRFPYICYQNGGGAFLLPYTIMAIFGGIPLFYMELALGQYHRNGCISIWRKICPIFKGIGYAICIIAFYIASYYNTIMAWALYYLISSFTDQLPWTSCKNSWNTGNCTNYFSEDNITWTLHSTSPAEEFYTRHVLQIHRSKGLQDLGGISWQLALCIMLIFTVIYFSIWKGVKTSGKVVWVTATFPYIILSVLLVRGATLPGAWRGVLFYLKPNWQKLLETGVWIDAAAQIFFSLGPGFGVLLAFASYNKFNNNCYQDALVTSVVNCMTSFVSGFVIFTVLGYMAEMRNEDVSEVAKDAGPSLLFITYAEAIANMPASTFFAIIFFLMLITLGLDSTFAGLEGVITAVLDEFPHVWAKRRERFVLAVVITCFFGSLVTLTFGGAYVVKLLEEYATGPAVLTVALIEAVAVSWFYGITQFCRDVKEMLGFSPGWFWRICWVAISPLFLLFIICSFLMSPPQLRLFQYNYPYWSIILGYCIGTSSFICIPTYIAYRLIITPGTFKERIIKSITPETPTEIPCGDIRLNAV
# Summary of the method: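 Human SERT was labelled with [3H]citalopram at a fixed concentration and competed against a range of test-drug concentrations. Nonspecific binding was measured with fluoxetine at 10 μM. IC50 reported as mean ± SEM of at least three independent experiments, each run in triplicate. Some entries are screening data from replicate triplicate experiments.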
# Sequence of Sodium-dependent dopamine transporter (Q01959 whole entry): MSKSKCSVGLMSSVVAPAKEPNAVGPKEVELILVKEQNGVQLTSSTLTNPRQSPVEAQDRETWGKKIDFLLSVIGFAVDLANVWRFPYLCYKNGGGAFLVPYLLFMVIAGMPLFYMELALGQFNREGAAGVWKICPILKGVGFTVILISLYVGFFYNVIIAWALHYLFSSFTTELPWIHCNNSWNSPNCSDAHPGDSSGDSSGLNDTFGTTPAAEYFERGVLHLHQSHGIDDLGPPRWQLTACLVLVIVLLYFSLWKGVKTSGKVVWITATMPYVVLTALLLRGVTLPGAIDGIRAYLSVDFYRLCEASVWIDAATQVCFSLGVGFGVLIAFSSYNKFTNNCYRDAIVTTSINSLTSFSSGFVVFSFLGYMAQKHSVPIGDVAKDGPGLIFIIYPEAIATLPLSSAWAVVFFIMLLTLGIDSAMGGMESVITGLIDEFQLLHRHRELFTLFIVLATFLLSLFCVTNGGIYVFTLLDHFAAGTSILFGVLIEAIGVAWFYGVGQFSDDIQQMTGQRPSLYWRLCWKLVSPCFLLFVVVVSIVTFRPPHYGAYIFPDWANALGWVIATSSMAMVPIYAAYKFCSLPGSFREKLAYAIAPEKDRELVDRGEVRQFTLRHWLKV
Compound,IC50 [1] [nM],IC50 [2] [nM]
Fc1ccc(C2=C(c3cc(-c4ccccc4)no3)C3CCC(C2)S3)cc1 (stereo unspecified),> 2000,> 10000
Cc1cc([C@@H]2C3CCC(C[C@@H]2c2ccc(Cl)cc2)S3)on1 (stereo partly specified),7.2,> 1000
Clc1ccc([C@H]2CC3CCC(S3)C2c2cc(-c3ccccc3)no2)cc1Cl (stereo partly specified),269,> 10000
Cc1cc(C2=C(c3ccc(F)cc3)CC3CCC2S3)on1 (stereo unspecified),> 1000,> 10000
Cc1cc([C@@H]2C3CCC(C[C@H]2c2ccc(Cl)c(Cl)c2)S3)on1 (stereo partly specified),101,> 2000
Clc1ccc(C2=C(c3cc(-c4ccccc4)no3)C3CCC(C2)S3)cc1Cl (stereo unspecified),332,> 10000
Cc1cc([C@@H]2C3CCC(C[C@@H]2c2ccc(F)cc2)S3)on1 (stereo partly specified),7,> 1000
Fc1ccc([C@@H]2CC3CCC(S3)C2c2cc(-c3ccccc3)no2)cc1 (stereo partly specified),456,> 10000
Cc1cc([C@@H]2C3CCC(C[C@H]2c2ccc(Br)cc2)S3)on1 (stereo partly specified),46.6,> 4000
Cc1cc([C@@H]2C3CCC(C[C@@H]2c2ccc(Cl)c(Cl)c2)S3)on1 (stereo partly specified),43.5,766
c1ccc(-c2cc(C3C4CCC(C[C@H]3c3ccccc3)S4)on2)cc1 (stereo partly specified),> 1000,> 10000
Cc1cc([C@@H]2C3CCC(C[C@H]2c2ccc(Cl)cc2)S3)on1 (stereo partly specified),32.7,> 7000
Fc1ccc([C@H]2CC3CCC(S3)C2c2cc(-c3ccccc3)no2)cc1 (stereo partly specified),49,> 10000
Clc1ccc(C2=C(c3cc(-c4ccccc4)no3)C3CCC(C2)S3)cc1 (stereo unspecified),66.5,> 10000
Cc1cc([C@@H]2C3CCC(C[C@H]2c2ccc(F)cc2)S3)on1 (stereo partly specified),22,> 10000
Cc1cc(C2=C(c3ccc(Br)cc3)CC3CCC2S3)on1 (stereo unspecified),139,> 10000
Cc1cc([C@@H]2C3CCC(C[C@@H]2c2ccc(Br)cc2)S3)on1 (stereo partly specified),14,755
Cc1cc(C2=C(c3ccccc3)CC3CCC2S3)on1 (stereo unspecified),> 2000,> 10000
Cc1cc([C@@H]2C3CCC(C[C@H]2c2ccccc2)S3)on1 (stereo partly specified),65,> 10000
Clc1ccc([C@@H]2CC3CCC(S3)C2c2cc(-c3ccccc3)no2)cc1Cl (stereo partly specified),497,> 10000
Cc1cc([C@@H]2C3CCC(C[C@@H]2c2ccccc2)S3)on1 (stereo partly specified),12,> 10000
Clc1ccc([C@@H]2CC3CCC(S3)C2c2cc(-c3ccccc3)no2)cc1 (stereo partly specified),130,> 10000
c1ccc(-c2cc(C3C4CCC(C[C@@H]3c3ccccc3)S4)on2)cc1 (stereo partly specified),157,> 10000
Cc1cc(C2=C(c3ccc(Cl)c(Cl)c3)CC3CCC2S3)on1 (stereo unspecified),69.2,> 10000
Cc1cc(C2=C(c3ccc(Cl)cc3)CC3CCC2S3)on1 (stereo unspecified),155,> 10000
c1ccc(C2=C(c3cc(-c4ccccc4)no3)C3CCC(C2)S3)cc1 (stereo unspecified),> 5000,> 10000
Brc1ccc(C2=C(c3cc(-c4ccccc4)no3)C3CCC(C2)S3)cc1 (stereo unspecified),126,> 10000
Brc1ccc([C@@H]2CC3CCC(S3)C2c2cc(-c3ccccc3)no2)cc1 (stereo partly specified),238,> 10000
